Source: PubChem BioAssay
An excerpt weighted towards active compounds, which were near 2.5% of everything screened.
TDP2 inh: TDP2 (human) inhibition, absorbance primary screen | O95551 | recombinant TDP2, T5PNP hydrolysis, p-nitrophenol absorbance 415 nm | inhibition, % at 12.8 µM | 370,000 tested, 0.34% active | AID 720702;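 active = inhibition above the mean of all tested compounds plus 3 SD, set per campaign, cut at about 25% in these data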
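Assay system: recombinant human TDP2 / Reagent: T5PNP substrate at 5 mM, a TopII-DNA adduct mimic / Measured by: epi absorbance from released p-nitrophenol / Evaluation: % inhibition relative to enzyme-containing and enzyme-free wells / Control set: enzyme-free and DMSO wells / Replicates: each compound tested once, singlicate / Schedule: enzyme reaction with compound for 2 h at 37 °C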
PAD4 FP inh: blocks human protein arginine deiminase 4; Q9UM07; 330,000 tested, 0.41% active; AID 485272; recombinant PAD4, RCA probe fluorescence polarization; inhibition, % at 6.36 µM;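 active = percent inhibition above a cutoff equal to the mean of all tested compounds plus 3 SD, cut at about 15% in these data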
E coli Lon inh: E. coli protease La inhibition; P0A9M0; purified E. coli Lon protease, fluorescence polarization; inhibition, % at 7.94 µM; 360,000 tested, 0.42% active; AID 602123; in the data active = inhibition above about 13%, passing the limit was not always enough
Target sequence (P0A9M0 whole entry, looked up): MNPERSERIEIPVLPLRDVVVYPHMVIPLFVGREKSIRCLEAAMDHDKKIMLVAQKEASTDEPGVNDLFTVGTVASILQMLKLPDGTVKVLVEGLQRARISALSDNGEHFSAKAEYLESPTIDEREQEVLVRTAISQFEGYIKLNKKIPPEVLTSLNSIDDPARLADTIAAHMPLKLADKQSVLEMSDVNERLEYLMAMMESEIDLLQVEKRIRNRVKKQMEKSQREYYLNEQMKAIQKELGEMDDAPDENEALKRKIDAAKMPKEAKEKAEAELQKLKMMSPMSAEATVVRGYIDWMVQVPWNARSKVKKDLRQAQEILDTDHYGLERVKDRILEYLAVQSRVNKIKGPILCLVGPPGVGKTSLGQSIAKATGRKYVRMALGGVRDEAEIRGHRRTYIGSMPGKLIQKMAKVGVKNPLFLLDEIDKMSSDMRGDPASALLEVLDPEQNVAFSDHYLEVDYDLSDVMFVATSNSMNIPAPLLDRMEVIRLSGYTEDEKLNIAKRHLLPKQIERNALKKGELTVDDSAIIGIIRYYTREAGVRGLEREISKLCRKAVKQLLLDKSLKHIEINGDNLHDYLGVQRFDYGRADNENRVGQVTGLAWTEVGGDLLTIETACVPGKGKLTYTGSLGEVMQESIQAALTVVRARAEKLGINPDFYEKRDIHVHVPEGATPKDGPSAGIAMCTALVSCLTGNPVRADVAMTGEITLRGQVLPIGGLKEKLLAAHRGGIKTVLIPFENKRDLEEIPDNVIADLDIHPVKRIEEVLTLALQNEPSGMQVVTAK
GSTO1 inh: blocks human GSTO1 in RBBP9 counter-screen; inhibition, % at 5.96 µM; recombinant GSTO1, activity-based probe fluorescence polarization; P78417; 300,000 tested, 1.1% active;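 active = inhibition above the campaign mean inhibition plus 3 SD, cut at about 35% in these data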
PRMT1 inh: blocks human protein arginine methyltransferase 1 | inhibition, % at 2.79 µM | AID 652257 | 370,000 tested, 1.3% active | Q99873 | recombinant PRMT1, activity-based probe fluorescence polarization;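 active = inhibition above about 21% made by adding two undisclosed values, limit read from the data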
PRMT1 confirm: confirmation of human PRMT1 inhibitors | AID 687036 | 3,300 tested, 42% active | shares compounds with PRMT1 inh | inhibition, % at 2.79 µM | recombinant His-PRMT1, activity-based probe fluorescence polarization;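 active = mean inhibition across replicates above the hit cutoff derived for the earlier primary screen, cut at about 22% in these data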
Hits are given with their value; i = inactive; nt = not tested or not shown.

SMILES | TDP2 inh | PAD4 FP inh | E coli Lon inh | GSTO1 inh | PRMT1 inh | PRMT1 confirm
COc1ccccc1Cc1c(-c2ccco2)nc2ccc(Cl)cn12 | i | nt | i | nt | 28 | i
COc1ccc(S[C@]2(C(=O)N3CCOCC3)CC(=O)N(C(=O)C3CC3)[C@@H]2c2ccc(OC)cc2)cc1 | i | nt | nt | nt | 36 | 27
Cc1ccc(C2=N/C(=C\c3coc4ccccc4c3=O)C(=O)O2)cc1 | i | nt | nt | nt | 37.5 | i
CSc1nnc(-c2cc3c(s2)-c2ccccc2CC3)o1 | i | i | i | i | i | nt
O=C(NCc1ccco1)C1CC(=O)N(CCc2ccccc2)C1 (centres undefined) | i | i | i | i | i | nt
CCOC(=O)C1=C(CSc2nc(C)cc(C)c2C#N)OC(N)=C(C#N)C1c1ccccc1 (centres undefined) | i | i | i | i | i | nt
CCOc1ccc(C2C3=C(CCCC3=O)Nc3ccc4ncccc4c32)cc1 (centres undefined) | i | i | i | i | i | nt
CCN(CC)c1ccc2c(C)c(CO)c(=O)oc2c1 | i | i | i | i | i | nt
COc1ccc(S(=O)(=O)/N=C2/NC(=O)/C(=C/c3ccco3)S2)cc1 | i | i | i | i | 46.9 | i
Cc1sc2ccccc2[n+]1CC(=O)c1ccccc1 | nt | i | i | i | nt | nt
COCCCn1c(=NC(=O)c2ccccc2)c(C#N)cc2c(=O)n3cccc(C)c3nc21 | i | i | 84 | i | 31 | i
C=CCSC1=C(C#N)C(c2ccccc2Cl)CC(=O)N1 (centres undefined) | i | i | i | i | 46 | i
CCCCNC(=O)C[C@H]1C[C@@]2(C(=O)OC)C(=C[C@H](C(C)C)O[C@@H]2C2CC2)N(Cc2cccc3ccccc23)C1=O | i | nt | nt | nt | i | nt
COc1ccc(C(=O)CSC#N)cc1OC | i | i | i | i | 40.7 | 22.7
O=C1C2C3C=CC(C3=C3CCCCC3)C2C(=O)N1Cc1ccccc1 (centres undefined) | i | i | i | i | 36 | i
O=C(O)CCCn1c(O)c(C=C2N=c3ccccc3=N2)sc1=S | i | i | i | i | i | nt
Cc1ccc(-c2nc3ncccn3c2Nc2ccccc2C)o1 | i | i | i | i | 42 | i
Cc1ccc(/C=C/C(=O)NC2CCCCCCC2)o1 | i | i | i | i | 49.7 | 58.5
CN(CCc1ccccn1)C(=O)Cn1nc(-c2ccccc2)ccc1=O | i | nt | nt | nt | i | nt
CCCC(=O)OCCNc1cc(Sc2nccn2C)c2nonc2c1[N+](=O)[O-] | i | i | i | i | 71.9 | 40.0
COc1cc(N)c(Cl)cc1C(=O)OCC(=O)NCC1CCCCC1 | i | i | i | nt | 33.9 | i
CCNc1sc(C(=O)c2cccs2)c(N)c1C#N | i | i | i | i | 29.2 | i
CC(C)(C)N(Cc1cn(CC2CCCCC2)nn1)S(=O)(=O)c1ccccc1Br | i | nt | nt | nt | i | nt
O=C(O)C(Cc1ccccc1)N1C(=O)/C(=C/c2cccnc2)SC1=S (centres undefined) | i | i | i | i | 26.2 | i
CC(=NNC(=S)N1CCCCCC1)c1cccc2cccnc12 | i | nt | i | nt | 26 | i
SMILES | TDP2 inh | PAD4 FP inh | E coli Lon inh | GSTO1 inh | PRMT1 inh | PRMT1 confirm
CC1=NN(c2cccc([N+](=O)[O-])c2)C(=O)C1 | i | i | i | i | i | nt
S=c1nc(-c2cc(Cl)ccc2Cl)[nH][nH]1 | i | i | i | i | 56 | 47
O=C(NC1CCCCCCC1)c1ccc(F)cc1 | i | i | i | i | i | nt
Cc1ccc(/C=C2/C(=O)ON=C2c2ccccc2)o1 | i | i | i | i | 25.2 | 33.1
COC(=O)C1CN(Cc2ccc(F)cc2)CCS(=O)(=O)N1Cc1cn(Cc2ccccc2)nn1 (centres undefined) | i | nt | nt | nt | i | nt
O=[N+]([O-])c1cc2c(cc1Br)-c1ccccc1C2 | i | nt | i | nt | 38 | i
Cc1ccc(NC(=S)NNc2ccc([N+](=O)[O-])cc2S(=O)(=O)Nc2ccccc2C(=O)O)cc1C | i | i | i | i | 26.8 | 39.5
CCC(=O)OCCNc1cc(Sc2nc3ccccc3s2)c2nonc2c1[N+](=O)[O-] | i | i | i | i | 67.7 | 75.5
C[C@H]1[C@@H](OC(=O)NCCc2c[nH]c3ccccc23)CC[C@@]23CCCN2C(=O)CCC[C@@H]13 | i | nt | nt | nt | i | nt
O=C(Nc1ccc(Cl)cc1)NC1CCCCNC1=O (centres undefined) | i | i | i | i | i | nt
CCOC(=O)[C@@]12CN(C(=O)OC(C)(C)C)CC=C1N(Cc1ccc(OC)cc1)C(=O)[C@H]2CC(=O)NCCc1ccccc1OC | i | nt | nt | nt | i | nt
